Test results as given in ChEMBL document CHEMBL1649273, “In vivo activity of a novel anti-methicillin-resistant Staphylococcus aureus cephalosporin, ceftaroline, against vancomycin-susceptible and -resistant Enterococcus faecalis strains in a rabbit endocarditis model: a comparative study with linezolid and vancomycin” (2009).
Activity calls are given as the source filed them. The calls are words filed in the database; no cut-off is given here.

Tests used:
[1] = test system: Enterococcus faecalis; test: Antibacterial activity against vancomycin-susceptible Enterococcus faecalis EF 12704 assessed as bactericidal activity at 25 mg/l after 24 hrs by time kill assay; type: functional, organism-based
Procedure, shortened: (§1)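 Time-kill experiments used an inoculum of 5 × 10^6 CFU/ml, with bacterial counts followed over 24 h.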

[2] = test system: Enterococcus faecalis; test: Antibacterial activity against vancomycin-resistant Enterococcus faecalis EF NJ1 assessed as bactericidal activity at 25 mg/l after 24 hrs by time kill assay; type: functional, organism-based; procedure, shortened: as §1
[3] = test system: Enterococcus faecalis; test: Antibacterial activity against vancomycin-susceptible Enterococcus faecalis EF 12704 infected in New Zealand White rabbit assessed as log reduction of bacterial count in aortic valve vegetations at 10 mg/kg, administered through ear vein every 12 hrs for 4 days; type: functional
Procedure, shortened: (§2)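 New Zealand White rabbits were anesthetized and given left-ventricular catheters. Endocarditis was induced 24 h later with 10^8 CFU E. faecalis. From 24 h post-inoculation, drug was given via the marginal ear vein by computer-controlled pump, simulating human pharmacokinetics of 600 mg every 12 h (10 mg/kg/12 h). After 4 days, aortic vegetations were excised, weighed, homogenized in 0.5 ml saline and cultured quantitatively on agar for 24 h at 37°C.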

[4] = test system: Enterococcus faecalis; test: Antibacterial activity against vancomycin-resistant Enterococcus faecalis EF NJ1 infected in New Zealand White rabbit assessed as log reduction of bacterial count in aortic valve vegetations at 10 mg/kg, administered through ear vein every 12 hrs for 4 days; type: functional; procedure, shortened: as §2
[5] = test system: Enterococcus faecalis; test: Antibacterial activity against vancomycin-susceptible Enterococcus faecalis EF 12704 infected in New Zealand White rabbit assessed as reduction of bacterial count in aortic valve vegetations administered through ear vein every 12 hrs for 4 days (reference value: 8.56 +/- 0.74 CFU/g); type: functional
[6] = test system: Enterococcus faecalis; test: Antibacterial activity against vancomycin-resistant Enterococcus faecalis EF NJ1 infected in New Zealand White rabbit assessed as reduction of bacterial count in aortic valve vegetations administered through ear vein every 12 hrs for 4 days (reference value: 8.60 +/- 0.54 CFU/g); type: functional
[7] = test system: Enterococcus faecalis; test: Antibacterial activity against vancomycin-susceptible Enterococcus faecalis EF 12704 infected in New Zealand White rabbit assessed as reduction of bacterial count in aortic valve vegetations at 10 mg/kg, administered through ear vein every 12 hrs for 4 days (reference value: 8.56 +/- 0.74 CFU/g); type: functional; procedure, shortened: as §2
[8] = test system: Enterococcus faecalis; test: Antibacterial activity against vancomycin-susceptible Enterococcus faecalis EF 12704 assessed as log reduction in bacterial count at 12 mg/l after 24 hrs by time kill assay; type: functional; procedure, shortened: as §1

Compound: CN[C@H](CC(C)C)C(=O)N[C@H]1C(=O)N[C@@H](CC(N)=O)C(=O)N[C@H]2C(=O)N[C@H]3C(=O)N[C@H](C(=O)N[C@H](C(=O)O)c4cc(O)cc(O)c4-c4cc3ccc4O)[C@H](O)c3ccc(c(Cl)c3)Oc3cc2cc(c3O[C@@H]2O[C@H](CO)[C@@H](O)[C@H](O)[C@H]2O[C@H]2C[C@](C)(N)[C@H](O)[C@H](C)O2)Oc2ccc(cc2Cl)[C@H]1O [VANCOMYCIN]
- Activity [1]: inactive
- Activity [2]: inactive
- log10CFU/g [3]: 2
- log10CFU/g [4]: 2
- log10CFU/g [5]: 6.7
- log10CFU/g [6]: 8.01

Compound: CC(=O)NC[C@H]1CN(c2ccc(N3CCOCC3)c(F)c2)C(=O)O1 [LINEZOLID]
- log10CFU/g [3]: >3
- log10CFU/g [7]: 6.88
- log10CFU/ml [8]: 1
